Measured values: ChEMBL document CHEMBL1629459, “Microarray and molecular analyses of the azole resistance mechanism in Candida glabrata oropharyngeal isolates” (2010)
Values after ≈ are worked out from the molar mass of the structure shown.

Assays:
Format in all cases: functional
Nakaseomyces glabratus [1] = assay: Antifungal activity against Candida glabrata isolate Cg18R with CgPDR1 L344S mutant
Method in brief: (§1)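 Fluconazole susceptibility by modified CLSI (NCCLS) broth microdilution. Medium was buffered RPMI with 2% glucose added. Inoculum was 250 cells per well, incubated at 37°C for 48 h. MIC was read as the concentration giving 80% growth reduction (MIC80). Clinical oropharyngeal isolates were cultured on YPD or on minimal medium (yeast nitrogen base plus 2% glucose).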

Nakaseomyces glabratus [2] = assay: Antifungal activity against Candida glabrata isolate Cg11S; method in brief: as §1
Nakaseomyces glabratus [3] = assay: Antifungal activity against Candida glabrata isolate Cg21S; method in brief: as §1
Nakaseomyces glabratus [4] = assay: Antifungal activity against Candida glabrata isolate Cg3S; method in brief: as §1
Nakaseomyces glabratus [5] = assay: Antifungal activity against Candida glabrata isolate Cg16R with CgPDR1 R772I mutant; method in brief: as §1
Nakaseomyces glabratus [6] = assay: Antifungal activity against Candida glabrata isolate Cg5S; method in brief: as §1
Nakaseomyces glabratus [7] = assay: Antifungal activity against Candida glabrata isolate Cg4R with CgPDR1 S391L mutant; method in brief: as §1
Nakaseomyces glabratus [8] = assay: Antifungal activity against Candida glabrata isolate Cg22R with CgPDR1 L280F mutant; method in brief: as §1
Nakaseomyces glabratus [9] = assay: Antifungal activity against Candida glabrata isolate Cg2R with CgPDR1 F575L mutant; method in brief: as §1
Nakaseomyces glabratus [10] = assay: Antifungal activity against Candida glabrata isolate Cg14R with CgPDR1 N764I mutant; method in brief: as §1
Nakaseomyces glabratus [11] = assay: Antifungal activity against Candida glabrata isolate Cg8R with CgPDR1 W297S; method in brief: as §1
Nakaseomyces glabratus [12] = assay: Antifungal activity against Candida glabrata isolate Cg6R with CgPDR1 G943S mutant; method in brief: as §1
Nakaseomyces glabratus [13] = assay: Antifungal activity against Candida glabrata isolate Cg1S; method in brief: as §1
Nakaseomyces glabratus [14] = assay: Antifungal activity against Candida glabrata isolate Cg7S; method in brief: as §1
Nakaseomyces glabratus [15] = assay: Antifungal activity against Candida glabrata isolate Cg15S; method in brief: as §1
Nakaseomyces glabratus [16] = assay: Antifungal activity against Candida glabrata isolate Cg17S; method in brief: as §1
Nakaseomyces glabratus [17] = assay: Antifungal activity against Candida glabrata isolate Cg12R with CgPDR1 G348A mutant; method in brief: as §1
Nakaseomyces glabratus [18] = assay: Antifungal activity against Candida glabrata isolate Cg13S; method in brief: as §1

OC(Cn1cncn1)(Cn1cncn1)c1ccc(F)cc1F [FLUCONAZOLE]
MIC80 (Nakaseomyces glabratus [1]): 256 µg/mL (≈ 836 µM)
MIC80 (Nakaseomyces glabratus [2]): 32 µg/mL (≈ 104 µM)
MIC80 (Nakaseomyces glabratus [3]): 32 µg/mL (≈ 104 µM)
MIC80 (Nakaseomyces glabratus [4]): 32 µg/mL (≈ 104 µM)
MIC80 (Nakaseomyces glabratus [5]): 128 µg/mL (≈ 418 µM)
MIC80 (Nakaseomyces glabratus [6]): 32 µg/mL (≈ 104 µM)
MIC80 (Nakaseomyces glabratus [7]): 256 µg/mL (≈ 836 µM)
MIC80 (Nakaseomyces glabratus [8]): 256 µg/mL (≈ 836 µM)
MIC80 (Nakaseomyces glabratus [9]): 128 µg/mL (≈ 418 µM)
MIC80 (Nakaseomyces glabratus [10]): 256 µg/mL (≈ 836 µM)
MIC80 (Nakaseomyces glabratus [11]): 512 µg/mL (≈ 1670 µM)
MIC80 (Nakaseomyces glabratus [12]): 256 µg/mL (≈ 836 µM)
MIC80 (Nakaseomyces glabratus [13]): 16 µg/mL (≈ 52.2 µM)
MIC80 (Nakaseomyces glabratus [14]): 32 µg/mL (≈ 104 µM)
MIC80 (Nakaseomyces glabratus [15]): 16 µg/mL (≈ 52.2 µM)
MIC80 (Nakaseomyces glabratus [16]): 32 µg/mL (≈ 104 µM)
MIC80 (Nakaseomyces glabratus [17]): 256 µg/mL (≈ 836 µM)
MIC80 (Nakaseomyces glabratus [18]): 64 µg/mL (≈ 209 µM)
